Measurements reported in ChEMBL document CHEMBL1139091, “Synthesis and antimycobacterial evaluation of benzofurobenzopyran analogues” (2007).
≈ marks a conversion by molar mass, not a printed value.

Legend:
[1] = tested on: Mycolicibacterium smegmatis; assay: Antimycobacterial activity against Mycobacterium smegmatis mc2155 after 48 hrs by microdilution resazurin assay; type: functional; conditions: str. MC2 155, 48 h
Summary of the method: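 Inoculum of M. smegmatis mc²155 grown in Dubos medium + 10% ADC; twofold serial dilutions in Dubos broth, 500 to 0.9 µg/mL. DMSO and isoniazid controls. 48 h at 37 °C, then 0.01% resazurin added, further 24 h. Growth is read as blue-to-pink change plus OD 530–630 nm.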

[2] = tested on: Mycobacterium tuberculosis; assay: Antimycobacterial activity against Mycobacterium tuberculosis H37Rv after 6 days by microdilution resazurin assay; type: functional; conditions: 144 h
Summary of the method: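 M. tuberculosis H37Rv inoculum grown in Dubos medium with 10% ADC. Twofold dilutions in Dubos broth, 500 to 0.9 µg/mL, with DMSO and isoniazid controls. Incubated 6 days at 37 °C, then 0.01% resazurin added for 24 h more. Read by colour change (blue to pink) and OD 530–630 nm. MIC95 (>95% growth inhibition) derived by curve fitting.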

## C#CC(C)(C)Oc1ccc(-c2ccccc2)cc1
[1]
  MIC95: > 100 µg/mL
[2]
  MIC95: > 100 µg/mL

## O=C(c1ccc(O)cc1)c1ccc(O)cc1
[1]
  MIC95: 62 µg/mL (≈ 289 µM)
[2]
  MIC95: 125 µg/mL (≈ 584 µM)

## CC1(C)C=Cc2cc(Oc3ccccc3)ccc2O1
[1]
  MIC95: 70 µg/mL (≈ 277 µM)
[2]
  MIC95: > 500 µg/mL

## C#CC(C)(C)Oc1ccc2oc3c(c2c1)CCCC3
[1]
  MIC95: > 100 µg/mL
[2]
  MIC95: > 100 µg/mL

## CC1(C)C=Cc2cc(C(=O)c3ccc(O)cc3)ccc2O1
[1]
  MIC95: 32 µg/mL (≈ 114 µM)
[2]
  MIC95: 62 µg/mL (≈ 221 µM)

## CC1(C)C=Cc2cc(-c3ccccc3)ccc2O1
[1]
  MIC95: > 500 µg/mL
[2]
  MIC95: > 500 µg/mL

## CC1(C)C=Cc2cc3oc4ccccc4c3cc2O1
[1]
  MIC95: 20 µg/mL (≈ 79.9 µM)
[2]
  MIC95: 35 µg/mL (≈ 140 µM)

## CC(=O)c1cc2oc3ccccc3c2c2c1OC(C(C)C)C2 (stereo unspecified)
[1]
  MIC95: > 500 µg/mL
[2]
  MIC95: > 500 µg/mL

## CC(=O)c1ccc2oc3ccc(O)cc3c2c1
[1]
  MIC95: > 500 µg/mL
[2]
  MIC95: 8 µg/mL (≈ 35.4 µM)

## CC(=O)c1ccc2oc3ccc(C(C)=O)cc3c2c1
[1]
  MIC95: 5 µg/mL (≈ 19.8 µM)
[2]
  MIC95: 10 µg/mL (≈ 39.6 µM)

## CC1(C)C=Cc2cc(C(O)c3ccccc3)ccc2O1 (stereo unspecified)
[1]
  MIC95: 20 µg/mL (≈ 75.1 µM)
[2]
  MIC95: 20 µg/mL (≈ 75.1 µM)

## CC1(C)CCc2cc(Cc3ccccc3)ccc2O1
[1]
  MIC95: > 500 µg/mL
[2]
  MIC95: 30 µg/mL (≈ 119 µM)

## Oc1ccc2oc3ccc(O)cc3c2c1
[1]
  MIC95: 15 µg/mL (≈ 74.9 µM)
[2]
  MIC95: 15 µg/mL (≈ 74.9 µM)

## CC(=O)c1ccc2oc3ccc4c(c3c2c1)C=CC(C)(C)O4
[1]
  MIC95: > 500 µg/mL
[2]
  MIC95: > 500 µg/mL

## CC1(C)C=Cc2cc(C(O)c3cccnc3)ccc2O1 (stereo unspecified)
[1]
  MIC95: 62 µg/mL (≈ 232 µM)
[2]
  MIC95: 62 µg/mL (≈ 232 µM)

## CC1(C)C=Cc2c(ccc3oc4c(c23)CCCC4)O1
[1]
  MIC95: > 500 µg/mL
[2]
  MIC95: 120 µg/mL (≈ 472 µM)

## C#CC(C)(C)Oc1ccc(Oc2ccccc2)cc1
[1]
  MIC95: > 100 µg/mL
[2]
  MIC95: > 100 µg/mL

## C#CC(C)(C)Oc1cccc(-c2ccccc2)c1
[1]
  MIC95: > 100 µg/mL
[2]
  MIC95: > 100 µg/mL

## CC1(C)C=Cc2c(ccc3oc4ccccc4c23)O1
[1]
  MIC95: 10 µg/mL (≈ 40 µM)
[2]
  MIC95: 10 µg/mL (≈ 40 µM)

## CC1(C)CCc2cc3oc4ccccc4c3cc2O1
[1]
  MIC95: 40 µg/mL (≈ 159 µM)
[2]
  MIC95: > 500 µg/mL

## CC1(C)CCc2c(ccc3oc4ccccc4c23)O1
[1]
  MIC95: 10 µg/mL (≈ 39.6 µM)
[2]
  MIC95: 10 µg/mL (≈ 39.6 µM)

## Oc1ccc2oc3c(c2c1)CCCC3
[1]
  MIC95: 31 µg/mL (≈ 165 µM)
[2]
  MIC95: 500 µg/mL (≈ 2660 µM)

## CC1(C)CCc2c(c(Br)cc3oc4ccccc4c23)O1
[1]
  MIC95: > 500 µg/mL
[2]
  MIC95: > 500 µg/mL

## CC(=O)c1cc2oc3ccccc3c2c2c1OC(C)(C)CC2
[1]
  MIC95: > 500 µg/mL
[2]
  MIC95: > 500 µg/mL

## Oc1ccc2oc3ccccc3c2c1
[2]
  MIC95: 25 µg/mL (≈ 136 µM)

## CC1(C)C=Cc2cc3oc4ccccc4c3c(Br)c2O1
[1]
  MIC95: 120 µg/mL (≈ 365 µM)
[2]
  MIC95: 30 µg/mL (≈ 91.1 µM)

## CC1(C)CCc2cc(C(=O)c3ccccc3)ccc2O1
[1]
  MIC95: 50 µg/mL (≈ 188 µM)
[2]
  MIC95: 30 µg/mL (≈ 113 µM)

## CC1(C)C=Cc2cc(C(=O)c3ccccc3)ccc2O1
[1]
  MIC95: 20 µg/mL (≈ 75.7 µM)
[2]
  MIC95: 40 µg/mL (≈ 151 µM)

## CC1(C)CCc2cc(C(=O)c3ccccc3)c(O)cc2O1
[1]
  MIC95: 4 µg/mL (≈ 14.2 µM)
[2]
  MIC95: 62 µg/mL (≈ 220 µM)

## C#CC(C)(C)Oc1ccc2oc3ccc(C(C)=O)cc3c2c1
[1]
  MIC95: > 100 µg/mL
[2]
  MIC95: > 100 µg/mL

## NNC(=O)c1ccncc1 [ISONIAZID]
[1]
  MIC95: 12 µg/mL (≈ 87.5 µM)
[2]
  MIC95: 0.1 µg/mL (≈ 0.729 µM)
